Hsp70 activator: Hsp70 transcriptional activation, primary screen; HeLa Hsp70 promoter luciferase reporter, luminescence; scaled: vehicle 0, proteasome-inhibitor control 100%; activation, % at 10 µM; 200,000 compounds, 0.04% hits; AID 1203;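 active = activation above the mean across all tested compounds plus 3 SD, cutoff set per campaign, cut at about 5.5% in these data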;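 note: 100% = MG132 at 30 µM as the positive control and 0% = DMSO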
Mdm2 ligase inh: Mdm2 E3 ligase (human) inhibition; Q00987; cell-based MDM2 ubiquitination luciferase reporter, 2 h; 0 = plate control, 100 = twice control, blank-subtracted; signal enhancement, % at 5 µM; 210,000 compounds, 0.11% hits; AID 1230;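 active = signal enhancement of 30% or more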;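 note: luminescence tracks abundance of the self-degrading MDM2-luciferase fusion protein; higher signal means inhibition of MDM2 E3 ligase activity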
Target sequence (Q00987 whole entry, looked up, the tested form may be a part): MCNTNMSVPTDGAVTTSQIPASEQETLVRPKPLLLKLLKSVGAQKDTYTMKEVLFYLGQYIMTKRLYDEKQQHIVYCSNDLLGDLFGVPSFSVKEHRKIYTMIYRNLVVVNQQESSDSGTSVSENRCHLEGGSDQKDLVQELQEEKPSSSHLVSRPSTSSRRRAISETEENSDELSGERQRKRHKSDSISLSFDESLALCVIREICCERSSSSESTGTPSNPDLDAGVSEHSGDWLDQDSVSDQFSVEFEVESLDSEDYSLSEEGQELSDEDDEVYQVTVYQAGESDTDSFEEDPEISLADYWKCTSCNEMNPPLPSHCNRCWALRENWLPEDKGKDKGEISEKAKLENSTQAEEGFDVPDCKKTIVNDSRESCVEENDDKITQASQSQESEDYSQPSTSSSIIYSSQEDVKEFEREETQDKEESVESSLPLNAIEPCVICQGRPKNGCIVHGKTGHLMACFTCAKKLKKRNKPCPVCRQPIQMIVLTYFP
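system = mammalian cells stably expressing self-ubiquitinating, self-degrading MDM2 E3–luciferase fusion | quantity = 2000 cells per well seeded | incubation = 4 h cell settling then 2 h compound exposure, 37 °C | signal = SteadyLite luminescence, 15 min reagent step | benchmarks = plate control and blank wells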
Wee1 stabilizer: human Wee1 degradation inhibition, primary screen; HeLa Luc-Wee1K328M stability, luciferase luminescence; 100% = proteasome inhibitor MG132 effect; 220,000 compounds, 1.2% hits; AID 1321; reporter increase, % at 5 µM;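 active = activation above the mean of all tested compounds plus 3 SD, set per screening run, cut at about 8.8% in these data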;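 note: cells exposed to compound for 20 h before luminescence read; 0% = DMSO alone and 100% = MG132 at 30 µM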
Pf gamet viab: P. falciparum stage V gametocyte viability inhibition | P. falciparum stage V gametocytes, ATP luminescence, 24 h | inhibition, % at 10.9 µM | 150,000 compounds, 0.065% hits | AID 743093;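 active = inhibition above the mean plus 3 SD of compounds within the control limits, set per campaign, cut at about 38% in these data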;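 note: 0% = DMSO wells and 100% = medium only without gametocytes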
The depositor's hits bear a star. Only some compounds are listed: those with a hit (about 1.3% of all), similar ones and a draw of the others.

Screening COc1ccc(C(=O)Nc2sc(C)c(-c3ccccc3)c2C#N)cc1OC returned Hsp70 activator -0.1, Mdm2 ligase inh -12.2 and Wee1 stabilizer -0.5.
`COc1ccc2cc(-c3[nH]ncc3CN3CCCC3c3nonc3C)ccc2c1` (centres undefined) gave Hsp70 activator -0.3, Mdm2 ligase inh -3.4, Wee1 stabilizer 5.8 and Pf gamet viab 2.9.
Screening COc1cc(C2C(C#N)=C(N)N(c3cccnc3)C3=C2C(=O)CCC3)ccc1O (centres undefined) returned Hsp70 activator 0.2, Mdm2 ligase inh 1.7 and Wee1 stabilizer -0.4.
Screening O=C(CSc1nnc(NC(=O)c2c(F)cccc2F)s1)Nc1ccc(F)cc1 returned Hsp70 activator -0.2, Mdm2 ligase inh -6.5, Wee1 stabilizer 10.2* and Pf gamet viab -14.9.
CCOC(=O)C(C)Sc1nc(-c2ccco2)cc(C(F)(F)F)c1C#N (centres undefined) was read as Hsp70 activator -0.1, Mdm2 ligase inh 1.7 and Wee1 stabilizer 9.9*.
`Oc1ccc(/C=N/Nc2nccnc2Cl)c(O)c1` gave Hsp70 activator -0.5, Mdm2 ligase inh -33.1, Wee1 stabilizer 10.1* and Pf gamet viab -60.9.
`CCn1cc(CNC(=S)Nc2cccc3ccccc23)cn1` gave Hsp70 activator -0.1, Mdm2 ligase inh -95.8, Wee1 stabilizer 9.3* and Pf gamet viab -42.2.
For CC(OC(=O)c1cccc(S(=O)(=O)Nc2cccc(C(F)(F)F)c2)c1)C(=O)Nc1ccc2c(c1)OCCO2 (centres undefined) the results were Hsp70 activator -0.2, Mdm2 ligase inh -13.5, Wee1 stabilizer 9.2* and Pf gamet viab -12.9.
For CCCCC(=O)NS(=O)(=O)c1ccc(N=NN(CC)CC)cc1 the results were Hsp70 activator 1.5, Mdm2 ligase inh -0.4, Wee1 stabilizer -1.0 and Pf gamet viab 9.3.
For Cc1ccc(C(=O)Nc2c(-c3cccs3)c(=O)c3ccccc3n2C)cc1 the results were Hsp70 activator -0.1 and Wee1 stabilizer 9.1*.
For C=CCN1C(=O)/C(=C/C=C2/N(CC)c3ccc(S(=O)(=O)N(C)C)cc3N2CC)SC1=S the results were Hsp70 activator 0.0, Mdm2 ligase inh -14.6, Wee1 stabilizer 4.3 and Pf gamet viab -7.3.
`C/C(CC(=O)Nc1ccc2c(c1)OCO2)=N\NC(=O)OC(C)(C)C` gave Hsp70 activator -0.3, Mdm2 ligase inh -1.5, Wee1 stabilizer 6.2 and Pf gamet viab 7.0.
COC(=O)/C(C#N)=C(/Nc1ccc(F)c(Cl)c1)C(F)(F)F was read as Mdm2 ligase inh -8.6, Wee1 stabilizer -0.6 and Pf gamet viab 0.3.
Screening O=C(O)c1ccc(CN(c2ccccc2)S(=O)(=O)c2ccccc2)cc1 returned Pf gamet viab -9.6.
Screening CC(=O)N1CCOCCOCCN(C(C)=O)CCOCC1 returned Hsp70 activator -0.2, Mdm2 ligase inh -7.5, Wee1 stabilizer 10.6* and Pf gamet viab 22.4.
Screening CCc1ccc(/C=N/NC(=O)c2cc(C3CC3)nc3ccccc23)s1 returned Hsp70 activator 0.4, Mdm2 ligase inh -15.4 and Wee1 stabilizer 10.5*.
Oc1ccccc1/C=N/Nc1nccnc1Cl was read as Hsp70 activator -0.2, Mdm2 ligase inh -30.8, Wee1 stabilizer 1.3 and Pf gamet viab -22.0.
Screening CC(=O)c1ccc(NC(=O)C(C)OC(=O)c2ccc3c(c2)nc(C)n3-c2ccccc2)cc1 (centres undefined) returned Hsp70 activator -0.2, Mdm2 ligase inh -19.5, Wee1 stabilizer 8.8* and Pf gamet viab 2.7.
`CC(C)(C)c1ccc(-c2cn(-c3ccc(Br)cc3)c3[n+]2CCCS3)cc1` gave Hsp70 activator -0.2, Mdm2 ligase inh -42.2, Wee1 stabilizer 1.6 and Pf gamet viab -4.1.
CCN1C[C@@H]2[C@@H]3C(=O)N(C)C(=O)[C@@H]3[C@](Cc3ccccc3)(C1=O)N2C(=O)c1ccc(Cl)c(Cl)c1 was read as Pf gamet viab -12.8.
For O=c1c2c(-c3cccs3)csc2ncn1-c1ccc(Br)cc1 the results were Hsp70 activator -0.4, Mdm2 ligase inh -13.1, Wee1 stabilizer 9.1* and Pf gamet viab 6.8.
Screening Cc1cc(C)n(-c2nc3c(c(=O)n(C)c(=O)n3C)n2CC(O)COc2ccccc2C)n1 (centres undefined) returned Hsp70 activator -0.6 and Wee1 stabilizer -0.5.
COc1ccc(/C=C/C(=O)c2ccc(NC(=O)c3cccs3)cc2)cc1OC was read as Hsp70 activator -0.1, Mdm2 ligase inh 10.3 and Wee1 stabilizer 9.2*.
For COc1ccc(NC(=O)CN2C(=O)C(C)Oc3ccccc32)cc1OC (centres undefined) the results were Pf gamet viab -21.5.
O=C(NCCc1ccccc1)C1CCN(C2CCN(Cc3ccc(CO)o3)CC2)CC1 was read as Hsp70 activator -0.6, Mdm2 ligase inh 37.8*, Wee1 stabilizer -0.9 and Pf gamet viab -13.5.
For N#Cc1c(N)n(-c2ccc(O)cc2)c2nc3ccccc3nc12 the results were Hsp70 activator -0.5, Mdm2 ligase inh -12.8, Wee1 stabilizer 1.1 and Pf gamet viab 38.2*.
For COc1ccccc1-c1cc2nc(C)c(CCC(=O)NCc3ccc(F)cc3)c(C)n2n1 the results were Mdm2 ligase inh -0.9, Wee1 stabilizer 4.7 and Pf gamet viab -12.2.

Compound activity as filed in PubChem BioAssay.
